# Assay results published in PMC3875364 (Biochemistry, 2013).
# Columns and labels:
# [1] = system: 5′-FAM-DNA20 (20-mer single-stranded DNA); experiment: Fluorescence anisotropy; type: binding
# Method in brief: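 Binding was measured by fluorescence anisotropy. CCHC-containing constructs were reconstituted with 3 equiv zinc unless noted. Kd was fitted with a quadratic binding equation corrected for the bound/free intensity ratio.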
# [2] = system: 59-nt TAR RNA / TAR DNA hairpins; experiment: Gel-shift TAR RNA/DNA annealing assay; type: biochemical, HIV-1; conditions: for kobs: average of three trials ± SD, SD; for Fold decrease of kobs relative to WT NC: normalized for protein concentration
# [3] = system: 59-nt TAR RNA and TAR DNA; experiment: Sedimentation assay of nucleic acid aggregation; type: biochemical, HIV-1; conditions: 0.2 mM MgCl2
# Method in brief: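 Refolded 32P-TAR RNA (15 nM) and TAR DNA (45 nM) were incubated with varying protein in 20 mM HEPES pH 7.5 and 20 mM NaCl (final MgCl2 0.2 mM) for 30 min at 37 °C. Fragments were run at 10–50 μM, with or without zinc. Samples were centrifuged at 10000 rpm for 10 min, and supernatant radioactivity was counted by scintillation.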
# [4] = 0.88 μM peptide, 45 nM TAR DNA, 2 mM MgCl2
# [5] = 4 μM protein, 90 nM TAR DNA and 2 mM MgCl2
substance,measurement,setting,value
"NC(1-14): HIV-1 NC fragment, residues 1-14, basic N-terminal domain",Binding to 5′-FAM-DNA20 (in words),"[1]; FA, no zinc acetate",no binding could be detected
same,Final % Annealing,"[2]; 20 μM peptide, 15 nM TAR RNA, 45 nM TAR DNA, 0.2 mM MgCl2, 37 °C, 30 min",3%
same,Final % Annealing,"[2]; 50 μM peptide, 15 nM TAR RNA, 45 nM TAR DNA, 0.2 mM MgCl2, 37 °C, 30 min",did not change appreciably
"NC(1-35): HIV-1 NC fragment, residues 1-35, purchased from Genscript",Fold higher affinity of zinc-bound form relative to zinc-less variant,[1]; 5′-FAM-DNA20,2- to 3 fold
same,Fold lower ss DNA binding affinity than WT NC,"[1]; 5′-FAM-DNA20, 50 mM NaCl",≤ 2 fold
same,Kd,"[1]; read-out: Apparent binding dissociation constant Kd to 5′-FAM-DNA20, FA, 20 nM DNA, 20 mM HEPES pH 7.5, 50 mM NaCl, 5 mM β-mercaptoethanol, 10 μM TCEP, 1 μM zinc acetate, 30 min, 25 °C, average of three trials ± SD, SD",86 ± 19 nM
same,Nucleic acid aggregation (in words),[3],essentially complete aggregation
same,RNA annealed at 30 sec,"[2]; 0.88 μM peptide, 45 nM TAR DNA, 0.2 mM MgCl2",~ 75%
same,Final % Annealing,[2]; [4],54%
same,kobs,[2]; [4],0.17 ± 0.07 min⁻¹
same,Fold decrease of kobs relative to WT NC,"[2]; 0.88 μM peptide, 2 mM MgCl2",1.3 fold
WT (zinc-less): full-length HIV-1 NC not reconstituted with zinc,Final % Annealing,[2]; [5],22%
same,kobs,[2]; [5],0.07 ± 0.02 min⁻¹
same,Fold decrease of kobs relative to WT NC,[2]; [5],2 fold
